According to ChEMBL document CHEMBL3112444, “Synthesis and anticancer activity of focused compound libraries from the natural product lead, oroidin” (2014):

How the values were obtained:
[1] = Cytotoxicity against human U87 cells assessed as growth inhibition at 25 uM after 72 hrs by MTT assay relative to control; type: functional, U-87MG ATCC; conditions: U-87 MG, read-out: GI
In short: (§1)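 Cells in logarithmic growth kept in DMEM with 10% FBS, 10 mM sodium bicarbonate, penicillin 100 IU/mL, glutamine 4 mM, at 37 °C under 5% CO2. Plated in duplicate at 2500–4000 cells/well. Compound (30 mM DMSO stock) added 24 h after plating. MTT read at 540 nm after 72 h exposure.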

[2] = Cytotoxicity against mouse SMA cells assessed as growth inhibition at 25 uM after 72 hrs by MTT assay relative to control; type: functional; conditions: read-out: GI; in short: as §1
[3] = Cytotoxicity against human MIA cells assessed as growth inhibition at 25 uM after 72 hrs by MTT assay relative to control; type: functional; conditions: read-out: GI; in short: as §1
[4] = Cytotoxicity against human SJ-G2 cells assessed as growth inhibition at 25 uM after 72 hrs by MTT assay relative to control; type: functional; conditions: SJ-G2, 72 h, read-out: GI; in short: as §1
[5] = Cytotoxicity against human BE(2)-C cells assessed as growth inhibition at 25 uM after 72 hrs by MTT assay relative to control; type: functional; conditions: read-out: GI; in short: as §1
DU-145 = assay: Cytotoxicity against human DU145 cells assessed as growth inhibition at 25 uM after 72 hrs by MTT assay relative to control; type: functional; conditions: DU-145, 72 h, read-out: GI; in short: as §1
A-431 = assay: Cytotoxicity against human A431 cells assessed as growth inhibition at 25 uM after 72 hrs by MTT assay relative to control; type: functional; conditions: A-431, 72 h, read-out: GI; in short: as §1
[6] = Cytotoxicity against human H460 cells assessed as growth inhibition at 25 uM after 72 hrs by MTT assay relative to control; type: functional; conditions: NCI-H460, 72 h, read-out: GI; in short: as §1
A2780 = assay: Cytotoxicity against human A2780 cells assessed as growth inhibition at 25 uM after 72 hrs by MTT assay relative to control; type: functional; conditions: A2780, 72 h, read-out: GI; in short: as §1
MCF7 = assay: Cytotoxicity against human MCF7 cells assessed as growth inhibition at 25 uM after 72 hrs by MTT assay relative to control; type: functional; conditions: MCF7, 72 h, read-out: GI; in short: as §1
SW480 = assay: Cytotoxicity against human SW480 cells assessed as growth inhibition at 25 uM after 72 hrs by MTT assay relative to control; type: functional; conditions: SW480, 72 h, read-out: GI; in short: as §1
HT-29 = assay: Cytotoxicity against human HT-29 cells assessed as growth inhibition at 25 uM after 72 hrs by MTT assay relative to control; type: functional; conditions: HT-29, 72 h, read-out: GI; in short: as §1

Compound | inhibition of growth at 25 µM [1] | inhibition of growth at 25 µM [2] | inhibition of growth at 25 µM [3] | inhibition of growth at 25 µM [4] | inhibition of growth at 25 µM [5] | inhibition of growth at 25 µM (DU-145) | inhibition of growth at 25 µM (A-431) | inhibition of growth at 25 µM [6] | inhibition of growth at 25 µM (A2780) | inhibition of growth at 25 µM (MCF7) | inhibition of growth at 25 µM (SW480) | inhibition of growth at 25 µM (HT-29)
O=C(NCc1ccc(Cl)c(Cl)c1)c1ccc[nH]1 | 4% | 17% | < 0% | 11% | < 0% | < 0% | 6% | 14% | 15% | 7% | < 0% | 14%
O=C(NCCCc1ccccc1)c1ccc[nH]1 | 11% | 8% | 10% | 0% | < 0% | < 0% | 1% | 13% | 10% | 21% | 7% | 16%
O=C(NCCCn1cccn1)c1ccc[nH]1 | 9% | 8% | 19% | < 0% | 1% | 7% | 1% | 14% | 10% | 7% | 9% | 4%
O=C(NCCc1ccccc1)c1ccc[nH]1 | 9% | 7% | < 0% | 2% | < 0% | 5% | 5% | 5% | 6% | 7% | 9% | 9%
O=C(NCCc1ccc2ccccc2c1)c1cc(Br)c(Br)[nH]1 | < 0% | 17% | 21% | 10% | < 0% | 14% | 15% | 12% | 52% | 53% | < 0% | 28%
O=C(NCCCCc1ccccc1)c1ccc[nH]1 | < 0% | 6% | 15% | 8% | < 0% | 10% | 12% | 11% | 13% | 23% | < 0% | 16%
O=C(NCCCc1ccccc1)c1cc(Br)c(Br)[nH]1 | < 0% | 45% | 21% | 8% | < 0% | < 0% | 5% | 25% | 48% | 63% | < 0% | 41%
O=C(NCCCCc1ccccc1)c1cc(Br)c(Br)[nH]1 | < 0% | 40% | 34% | 14% | < 0% | 19% | 24% | 17% | 56% | 70% | < 0% | 41%
Cc1nccn1CCCNC(=O)c1cc(Br)c(Br)[nH]1 | < 0% | 11% | 15% | 10% | 20% | 28% | 11% | 22% | 21% | 36% | 26% | 10%
O=C(NCCCn1cccn1)c1cc(Br)c(Br)[nH]1 | < 0% | 6% | 3% | < 0% | 6% | 5% | 3% | 14% | 15% | 12% | < 0% | 4%
Cc1nccn1CCCNC(=O)c1ccc[nH]1 | 3% | < 0% | 4% | < 0% | < 0% | 5% | < 0% | 3% | 1% | 8% | 7% | 5%
CCc1ccc(CCNC(=O)c2cc(Br)c(Br)[nH]2)cc1 | 6% | 79% | 31% | 22% | 20% | 7% | 22% | 23% | 67% | 88% | 5% | 81%
O=C(NCCc1c[nH]cn1)c1cc(Br)c(Br)[nH]1 | 5% | 18% | 20% | 11% | 13% | < 0% | 2% | 35% | 37% | 23% | 12% | 11%
O=C(NCCc1c[nH]cn1)c1ccc[nH]1 | 6% | 0% | 7% | < 0% | < 0% | 5% | 3% | 0% | 11% | 1% | 1% | 11%
O=C(NCCc1ccc(O)cc1)c1ccc[nH]1 | 2% | < 1% | 6% | 11% | < 0% | < 0% | < 0% | 2% | 18% | 8% | 5% | 3%
O=C(NCc1ccc(Cl)cc1)c1ccc[nH]1 | 4% | 10% | 1% | < 0% | < 0% | < 0% | < 0% | < 0% | 2% | 10% | 4% | 10%
O=C(NCCc1ccc2ccccc2c1)c1ccc[nH]1 | < 1% | 16% | 20% | 8% | < 0% | 20% | 8% | 23% | 13% | 23% | 3% | 19%
O=C(NCC(c1ccccc1)c1ccccc1)c1ccc[nH]1 | 14% | 15% | 32% | 53% | < 0% | 8% | 30% | 11% | 27% | 52% | < 0% | 29%
